In brackets after ≈: the same amount, converted by molar mass.
Experiments:
Stromelysin-1 = Stromelysin-1 (Homo sapiens, UniProt P08254); experiment: Inhibition of MMP3
Method in brief: (§1)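 Catalytic-domain enzyme; 1 µM stock activated with APMA (1 mM, 1 h at 37 °C for MMP-2; 2 mM, 3 h at 37 °C for MMP-3), then diluted to 10 nM in Tris–HCl buffer. Assay used 0.1 nM enzyme and 5 µM fluorogenic substrate Mca-Arg-Pro-Lys-Tyr-Ala-Nva-Trp-Met-Lys(Dnp)-NH2. Inhibitor (≤1% DMSO) preincubated with enzyme 15 min at 37 °C. After substrate, 1 h at 37 °C; fluorescence read at ex 328/em 393 nm. IC50 taken from concentration–response curves as the geometric mean of ≥3 experiments.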

[1] = target: 72 kDa type IV collagenase (Homo sapiens, UniProt P08253); experiment: Inhibition of MMP2; method in brief: as §1
Chain of 72 kDa type IV collagenase (P08253 whole entry): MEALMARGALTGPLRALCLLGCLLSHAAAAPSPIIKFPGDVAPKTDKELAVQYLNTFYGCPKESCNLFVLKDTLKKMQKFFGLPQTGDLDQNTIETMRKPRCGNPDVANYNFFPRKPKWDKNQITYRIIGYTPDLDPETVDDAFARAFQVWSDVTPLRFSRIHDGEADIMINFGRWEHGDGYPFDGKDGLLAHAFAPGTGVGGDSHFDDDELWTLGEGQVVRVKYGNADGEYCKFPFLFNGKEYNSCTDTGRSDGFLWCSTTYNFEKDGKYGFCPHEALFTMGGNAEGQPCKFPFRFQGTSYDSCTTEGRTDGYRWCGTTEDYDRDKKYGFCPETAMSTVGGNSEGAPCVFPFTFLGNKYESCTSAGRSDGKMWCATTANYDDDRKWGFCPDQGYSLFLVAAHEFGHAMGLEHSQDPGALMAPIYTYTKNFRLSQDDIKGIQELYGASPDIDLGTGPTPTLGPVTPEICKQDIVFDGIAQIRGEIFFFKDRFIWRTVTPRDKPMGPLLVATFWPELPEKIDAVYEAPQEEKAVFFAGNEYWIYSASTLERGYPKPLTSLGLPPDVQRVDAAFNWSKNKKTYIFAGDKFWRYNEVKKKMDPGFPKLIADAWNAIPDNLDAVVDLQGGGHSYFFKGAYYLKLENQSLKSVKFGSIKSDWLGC

Interstitial collagenase = target: T1, Interstitial collagenase (Homo sapiens, UniProt P03956); experiment: Inhibition of MMP1
T1 sequence (P03956 whole entry): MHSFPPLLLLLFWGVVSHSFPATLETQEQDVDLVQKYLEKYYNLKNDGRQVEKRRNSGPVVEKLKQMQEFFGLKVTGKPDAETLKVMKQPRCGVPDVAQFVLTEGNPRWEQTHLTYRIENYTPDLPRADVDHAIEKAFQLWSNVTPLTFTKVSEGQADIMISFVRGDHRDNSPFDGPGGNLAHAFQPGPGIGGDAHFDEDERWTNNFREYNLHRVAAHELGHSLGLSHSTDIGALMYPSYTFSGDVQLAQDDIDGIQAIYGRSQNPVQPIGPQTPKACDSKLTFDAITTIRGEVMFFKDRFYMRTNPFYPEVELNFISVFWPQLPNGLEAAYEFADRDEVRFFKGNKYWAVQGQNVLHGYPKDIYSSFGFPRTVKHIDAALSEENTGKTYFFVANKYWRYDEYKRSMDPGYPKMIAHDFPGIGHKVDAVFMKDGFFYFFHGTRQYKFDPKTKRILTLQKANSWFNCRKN

[2] = target: Matrix metalloproteinase-9 (Homo sapiens, UniProt P14780); experiment: Inhibition of MMP9
Chain of Matrix metalloproteinase-9 (P14780 whole entry): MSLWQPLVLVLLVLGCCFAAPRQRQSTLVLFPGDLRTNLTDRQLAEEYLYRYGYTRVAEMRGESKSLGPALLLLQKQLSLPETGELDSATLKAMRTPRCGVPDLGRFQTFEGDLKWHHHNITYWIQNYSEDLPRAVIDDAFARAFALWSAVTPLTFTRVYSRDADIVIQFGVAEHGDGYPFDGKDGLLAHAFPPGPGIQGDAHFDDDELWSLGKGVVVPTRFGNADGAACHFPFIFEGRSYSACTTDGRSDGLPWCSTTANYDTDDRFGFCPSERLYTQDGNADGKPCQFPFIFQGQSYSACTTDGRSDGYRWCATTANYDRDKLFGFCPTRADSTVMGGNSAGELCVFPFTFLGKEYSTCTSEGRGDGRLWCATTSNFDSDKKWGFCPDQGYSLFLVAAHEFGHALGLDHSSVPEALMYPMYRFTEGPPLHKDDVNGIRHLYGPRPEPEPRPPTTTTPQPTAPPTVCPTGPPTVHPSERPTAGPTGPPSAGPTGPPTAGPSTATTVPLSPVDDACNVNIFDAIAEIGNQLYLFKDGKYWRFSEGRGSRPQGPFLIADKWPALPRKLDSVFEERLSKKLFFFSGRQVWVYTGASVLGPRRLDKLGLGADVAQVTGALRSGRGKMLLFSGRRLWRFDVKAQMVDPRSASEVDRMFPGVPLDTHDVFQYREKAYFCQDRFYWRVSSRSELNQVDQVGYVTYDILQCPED

Collagenase 3 = Collagenase 3 (Homo sapiens, UniProt P45452); experiment: Inhibition of MMP13
[3] = target: Matrix metalloproteinase-14 (Homo sapiens, UniProt P50281); experiment: Inhibition of MMP14
[4] = Selectivity for MMP3 over MMP2
[5] = Aqueous solubility of the compound; assay type: physicochemical
Method in brief: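 Solubility in aqueous media determined across pH 1, 5, 7, 9 and 11.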

Chain of Stromelysin-1 (P08254 whole entry): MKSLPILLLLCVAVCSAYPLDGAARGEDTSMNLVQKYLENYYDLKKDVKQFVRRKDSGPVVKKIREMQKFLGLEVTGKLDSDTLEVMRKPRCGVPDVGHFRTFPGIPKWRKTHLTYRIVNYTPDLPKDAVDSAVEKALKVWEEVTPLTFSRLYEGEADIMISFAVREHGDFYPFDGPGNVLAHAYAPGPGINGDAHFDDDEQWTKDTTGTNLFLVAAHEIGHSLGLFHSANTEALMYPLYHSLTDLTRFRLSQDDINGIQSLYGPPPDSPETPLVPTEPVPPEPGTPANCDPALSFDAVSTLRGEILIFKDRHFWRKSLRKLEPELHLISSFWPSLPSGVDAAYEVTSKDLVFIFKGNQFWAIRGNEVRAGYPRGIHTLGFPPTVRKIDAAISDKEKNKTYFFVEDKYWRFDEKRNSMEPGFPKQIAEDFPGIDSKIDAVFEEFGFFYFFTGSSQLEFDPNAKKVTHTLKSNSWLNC

SMILES	IC50 (Stromelysin-1)	IC50 [1]	also measured
CNCCOc1cccc(-c2ccc(C3CCN(S(=O)(=O)C(C)(C)C(=O)NO)CC3)cc2C)c1	0.3 nM	196 nM	–
COC[C@@H](NC(=O)[C@@H](NC(=O)[C@H](CCCc1ccc(-c2ccccc2)c(C)c1)CC(=O)O)C(C)(C)C)c1ccccc1	23 nM	–	IC50 (Interstitial collagenase): > 100000 nM; IC50 [2]: 30400 nM; IC50 (Collagenase 3): 2300 nM; IC50 [3]: 66900 nM
O=C(CS(=O)(=O)N1CC=C(c2ccc(-c3ccccc3)c(C(F)(F)F)c2)CC1)NO	960 nM	3080 nM	–
O=C(CS(=O)(=O)N1CC(c2ccc(-c3ccccc3)cc2)C1)NO	161 nM	–	Selectivity ratio [4]: < 2
Cc1cc(C2=CCN(S(=O)(=O)CC(=O)NO)CC2)ccc1-c1cccc(OC(F)(F)F)c1	51 nM	173 nM	–
Cc1cc(C2CCN(S(=O)(=O)C(C)(C)C(=O)NO)CC2)ccc1-c1cccc(OCCO)c1	1 nM	262 nM	IC50 (Interstitial collagenase): 3230 nM; IC50 [2]: 406 nM; IC50 [3]: 1710 nM; solubility [5]: 1 µg/mL (≈ 2.1 µM)
O=C(CS(=O)(=O)N1CC=C(c2ccc(-c3ccccc3)c(F)c2)CC1)NO	3 nM	17 nM	–
O=C(CS(=O)(=O)N1CC(Oc2ccc(-c3ccccc3)cc2)C1)NO	84 nM	–	Selectivity ratio [4]: < 2
CN(CCCc1ccc(-c2ccccc2)cc1)S(=O)(=O)CC(=O)NO	174 nM	–	Selectivity ratio [4]: < 2
Cc1cc(C2=CCN(S(=O)(=O)CC(=O)NO)CC2)ccc1-c1ccccc1	–	320 nM	–
O=C(CS(=O)(=O)N1CC=C(c2ccc(-c3ccccc3)c(Cl)c2)CC1)NO	55 nM	620 nM	–
O=C(CS(=O)(=O)N1CCC(c2ccc(-c3ccccc3)cc2)CC1)NO	–	–	Selectivity ratio [4]: < 2
O=C(CS(=O)(=O)N1CC=C(c2ccc(-c3ccccc3)cc2)CC1)NO	6 nM	9 nM	Selectivity ratio [4]: < 2
CCOc1cccc(-c2ccc(C3=CCN(S(=O)(=O)CC(=O)NO)CC3)cc2C)c1	4 nM	998 nM	solubility [5]: < 1 µg/mL
CN(CCc1ccc(-c2ccccc2)cc1)S(=O)(=O)CC(=O)NO	164 nM	–	Selectivity ratio [4]: < 2
CN(Cc1ccc(-c2ccccc2)cc1)S(=O)(=O)CC(=O)NO	378 nM	–	Selectivity ratio [4]: < 2
Cc1cc(C2CCN(S(=O)(=O)C(C)(C)C(=O)NO)CC2)ccc1-c1cccc(OCCN(C)C)c1	1 nM	534 nM	–
Cc1cccc(-c2ccc(C3=CCN(S(=O)(=O)CC(=O)NO)CC3)cc2C)c1	4 nM	776 nM	–
O=C(CS(=O)(=O)N1CCC(c2ccc(Oc3ccccc3)cc2)CC1)NO	205 nM	–	Selectivity ratio [4]: < 2
COCc1cccc(-c2ccc(C3=CCN(S(=O)(=O)CC(=O)NO)CC3)cc2C)c1	3 nM	196 nM	–
CCOc1cccc(-c2ccc(C3CCN(S(=O)(=O)C(C)(C)C(=O)NO)CC3)cc2C)c1	2 nM	457 nM	–
CCc1cc(C2=CCN(S(=O)(=O)CC(=O)NO)CC2)ccc1-c1ccccc1	420 nM	4380 nM	–
Cc1cc(C2CCN(S(=O)(=O)C(C)(C)C(=O)NO)CC2)ccc1-c1cccc(OCCO)n1	1 nM	529 nM	IC50 (Interstitial collagenase): 14000 nM; IC50 [2]: 2420 nM; IC50 [3]: 20100 nM; solubility [5]: 1 µg/mL (≈ 2.09 µM)
COCCOc1cccc(-c2ccc(C3CCN(S(=O)(=O)C(C)(C)C(=O)NO)CC3)cc2C)c1	3 nM	853 nM	–
COc1cccc(-c2ccc(C3=CCN(S(=O)(=O)CC(=O)NO)CC3)cc2C)c1	5 nM	222 nM	–
Cc1cc(C2CCN(S(=O)(=O)C(C)(C)C(=O)NO)CC2)ccc1-c1cccc(OCCN)c1	0.4 nM	188 nM	–
CCc1cccc(-c2ccc(C3=CCN(S(=O)(=O)CC(=O)NO)CC3)cc2C)c1	31 nM	1210 nM	–

From ChEMBL document CHEMBL1141365, “A novel series of highly selective inhibitors of MMP-3” (Bioorg Med Chem Lett, 2007)
